Reference: ChEMBL document CHEMBL5346861, “Designing quinoline-isoniazid hybrids as potent anti-tubercular agents inhibiting mycolic acid biosynthesis” (Eur J Med Chem, 2022)
Converted amounts (≈) assume the structure as drawn. The source made the active and inactive calls. No cut-off for these calls is given here.

How the values were obtained:
[1] = test system: Mycobacterium tuberculosis; assay: Antimycobacterial activity against Mycobacterium tuberculosis mc2 6230 harbouring pMV261 plasmid overexpressing inhA assessed as inhibition of bacterial growth measured after 7 days by 7H9 broth based dilution method; format: functional; settings: mc2 6230, 168 h, time 7 day
[2] = test system: Mycobacterium tuberculosis; assay: Antimycobacterial activity against Mycobacterium tuberculosis mc2 6230 harbouring pMV261 plasmid overexpressing inhA assessed as inhibition of bacterial growth measured after 7 days by 7H10 agar based dilution method; format: functional; settings: mc2 6230, 168 h, time 7 day
[3] = test system: Mycobacterium tuberculosis; assay: Induction of resistance development in Mycobacterium tuberculosis mc2 6230 harbouring pMV261 plasmid overexpressing inhA assessed as fold increase in MIC measured after 7 days by 7H9 broth based dilution method; format: functional; settings: time 7 day
[4] = test system: Mycobacterium tuberculosis; assay: Induction of resistance development in Mycobacterium tuberculosis mc2 6230 harbouring pMV261 plasmid overexpressing inhA assessed as fold increase in MIC measured after 7 days by 7H10 agar based dilution method; format: functional; settings: time 7 day
[5] = test system: Mycobacterium tuberculosis; assay: Inhibition of mycolic acid biosynthesis in Mycobacterium tuberculosis mc2 6230 harbouring pMV261 plasmid overexpressing inhA assessed as decrease in alpha-mycolic acid at 1.25 ug/ml incubated for 15 mins followed by 14C-labeled acetate addition measured after 7 hrs by TLC analysis; format: functional, organism-based; settings: dose 1.25 µg/ml, time 435.0 min
In short: (§1)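 mc²6230 carrying pMV261-inhA, treated for 15 hrs at 37 °C with agitation in 7H9/OADC/tyloxapol/pantothenate. Then labelled with 1 μCi/mL [¹⁴C]acetate for 7 hrs. Mycolic acid methyl esters extracted, 50,000 cpm resolved by TLC (hexane/ethyl acetate 19/1, 2 runs) and exposed overnight.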

[6] = test system: Mycobacterium tuberculosis; assay: Inhibition of mycolic acid biosynthesis in Mycobacterium tuberculosis mc2 6230 harbouring pMV261 plasmid overexpressing inhA assessed as decrease in methoxy-mycolic acid at 1.25 ug/ml incubated for 15 mins followed by 14C-labeled acetate addition measured after 7 hrs by TLC analysis; format: functional, organism-based; settings: dose 1.25 µg/ml, time 435.0 min; in short: as §1
[7] = test system: Mycobacterium tuberculosis; assay: Inhibition of mycolic acid biosynthesis in Mycobacterium tuberculosis mc2 6230 harbouring pMV261 plasmid overexpressing inhA assessed as decrease in keto-mycolic acid at 1.25 ug/ml incubated for 15 mins followed by 14C-labeled acetate addition measured after 7 hrs by TLC analysis; format: functional, organism-based; settings: dose 1.25 µg/ml, time 435.0 min; in short: as §1
[8] = test system: Mycobacterium tuberculosis; assay: Induction of resistance development in Mycobacterium tuberculosis harbouring katG F594C mutant assessed as resistance frequency at 5 times of MIC by visual analysis; format: functional
[9] = test system: Mycobacterium tuberculosis; assay: Induction of resistance development in Mycobacterium tuberculosis harbouring katG 186 del mutant assessed as resistance frequency at 20 times of MIC by visual analysis; format: functional
[10] = test system: Mycobacterium tuberculosis; assay: Induction of resistance development in Mycobacterium tuberculosis harbouring katG amino acid change at stop codon mutant assessed as resistance frequency at 5 times of MIC by visual analysis; format: functional
[11] = test system: Mycobacterium tuberculosis; assay: Induction of resistance development in Mycobacterium tuberculosis harbouring katG G495D mutant assessed as resistance frequency at 20 times of MIC by visual analysis; format: functional
[12] = test system: Mycobacterium tuberculosis; assay: Induction of resistance development in Mycobacterium tuberculosis harbouring katG W161R mutant assessed as resistance frequency at 5 times of MIC by visual analysis; format: functional

Row | SMILES | MIC [1] [µg/mL] | MIC [2] [µg/mL] | fold change (FC) [3] | fold change (FC) [4] | inhibition [5] | inhibition [6] | inhibition [7] | Activity [8] | Activity [9] | Activity [10] | Activity [11] | Activity [12]
1 | COc1cc(/C=N/NC(=O)c2ccncc2)ccc1OCc1cn(-c2ccnc3cc(Cl)ccc23)nn1 | 50 (≈ 97.3 µM) | 12.5 (≈ 24.3 µM) | 25 | 25 | – | – | – | – | – | – | – | –
2 | COc1cc(/C=N/NC(=O)c2ccncc2)ccc1OCc1cn(CCNc2ccnc3cc(Cl)ccc23)nn1 | 25 (≈ 44.9 µM) | 12.5 (≈ 22.4 µM) | 25 | 25 | – | – | – | – | – | – | – | –
3 | NNC(=O)c1ccncc1 [ISONIAZID] | 1 (≈ 7.29 µM) | 1 (≈ 7.29 µM) | 20 | 20 | – | – | – | – | – | – | – | –
4 | O=C(N/N=C/c1ccccc1-n1cc(CN2CCN(c3ccnc4cc(Cl)ccc34)CC2)nn1)c1ccncc1 | 6.25 (≈ 11.3 µM) | 6.25 (≈ 11.3 µM) | 25 | 25 | inactive | inactive | inactive | 1.8 10^-6No_unit | 7.1 10^-7No_unit | – | – | –
5 | O=C(N/N=C/c1ccc(OCc2cn(CCCNc3ccnc4cc(Cl)ccc34)nn2)cc1)c1ccncc1 | 12.5 (≈ 23.1 µM) | 6.25 (≈ 11.6 µM) | 25 | 25 | – | – | – | – | – | 1.52 10^-6No_unit | 5 10^-7No_unit | –
6 | COc1cc(/C=N/NC(=O)c2ccncc2)ccc1OCc1cn(CCCNc2ccnc3cc(Cl)ccc23)nn1 | 25 (≈ 43.8 µM) | 6.25 (≈ 10.9 µM) | 25 | 25 | – | – | – | – | – | – | – | 1.16 10^-6No_unit
7 | O=C(N/N=C/c1ccc(OCc2cn(-c3ccnc4cc(Cl)ccc34)nn2)cc1)c1ccncc1 | > 200 | 6.25 (≈ 12.9 µM) | 25 | 25 | – | – | – | – | – | – | – | –
8 | O=C(N/N=C/c1ccc(OCc2cn(CCNc3ccnc4cc(Cl)ccc34)nn2)cc1)c1ccncc1 | 12.5 (≈ 23.7 µM) | 6.25 (≈ 11.9 µM) | 25 | 25 | – | – | – | – | – | – | – | –
